According to PubChem BioAssay:
Calls of active or inactive are those of the source.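 Rule for the calls, unless noted: active = fluorescence slope after compound addition differing from the mean of all screened samples at 99.7% confidence, in either direction; inactive = the rest.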

Target: Alpha-2C adrenergic receptor (Homo sapiens) (UniProt P18825)
Assay: compounds altering alpha2C-coupled GIRK flux – cell-based, HEK293 alpha2C/GIRK1/2, thallium flux, primary screen (AID 624);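 note: slope of fluorescence ratio to pre-addition baseline per second over 15 to 24 s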
Details: thallium flux BTC fluorescence, at 10 µM, actives lie on both sides

Chain of Alpha-2C adrenergic receptor (Homo sapiens) (P18825 whole entry, looked up): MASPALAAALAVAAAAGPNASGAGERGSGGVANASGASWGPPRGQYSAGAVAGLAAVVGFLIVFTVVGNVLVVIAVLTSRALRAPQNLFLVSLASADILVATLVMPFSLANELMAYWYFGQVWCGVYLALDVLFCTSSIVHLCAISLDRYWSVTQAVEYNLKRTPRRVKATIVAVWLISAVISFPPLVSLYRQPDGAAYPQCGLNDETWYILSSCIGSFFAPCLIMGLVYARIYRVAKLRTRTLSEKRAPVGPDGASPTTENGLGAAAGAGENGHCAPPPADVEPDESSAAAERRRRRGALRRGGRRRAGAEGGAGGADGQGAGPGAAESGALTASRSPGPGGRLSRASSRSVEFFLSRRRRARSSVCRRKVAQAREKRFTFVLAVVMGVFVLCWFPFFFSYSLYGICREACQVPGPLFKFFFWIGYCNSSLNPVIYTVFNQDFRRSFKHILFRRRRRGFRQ

| Compound | slope |
| --- | --- |
| CCOC(=O)Cn1c(SC)nc2sc3c(c2c1=O)CC(C)(C)OC3 | 0.00508 (inactive) |
| Cc1cc(C)nc(CC(N)=O)n1 | 0.0046 (inactive) |
| Cc1nnc2n(-c3ccccc3)c(=O)c3c4c(sc3n12)CC(C)CC4 (stereo not drawn) | 0.00538 (inactive) |
| COc1cc(C(=O)OCCN2CCCCC2)ccc1O | 0.00513 (inactive) |
| N#Cc1c(NC(=O)CCC(=O)O)sc2c1CCCC2 | 0.00575 (inactive) |
| CCCCc1ccc(NC(=O)CSC2=C(C#N)C(c3ccco3)C3=C(CCCC3=O)N2)cc1 (stereo not drawn) | 0.00706 (inactive) |
| COC(=O)c1ccc(CSc2ncnc3c2sc2nc(N4CCOCC4)c4c(c23)CCCC4)o1 | 0.00899 (inactive) |
| Cc1ccnc(N2CCN(c3cc(C)c(C#N)c4nc5ccccc5n34)CC2)c1 | 0.00554 (inactive) |
| Cc1nc(Nc2ncc3c(n2)CC(C)(C)CC3=O)nc2ccccc12 | 0.0055 (inactive) |
| COCc1[nH]nc2c1C(c1ccccc1OC)C(C#N)=C(N)O2 (stereo not drawn) | 0.00544 (inactive) |
| CC(=O)N1CCN(c2nc(CC(C)C)c3c(c2C#N)CCC3)CC1 | 0.00485 (inactive) |
| CCOCCN(C(=O)COC)c1cccc(OC)c1 | 0.00531 (inactive) |
| N/C(=N\c1nc2ccccc2o1)NC(=O)c1ccccc1NC(=O)c1ccccc1 | 0.0114 (inactive) |
| Cc1ccc(C(C)C)c(OCCNc2nc3c(c(=O)n(C)c(=O)n3C)n2C)c1 | 0.0063 (inactive) |
| Cc1nc(SCC(N)=O)[nH]c(=O)c1Cc1ccc(OC(C)C)cc1 | 0.00497 (inactive) |
| CCOc1ccc(Cc2nc(N)nc(N)n2)cc1 | 0.00481 (inactive) |
| Cc1nc(NCc2ccccc2)c(C(N)=O)c2c1COC(C)(C)C2 | 0.00486 (inactive) |
| Cc1nc2n[nH]c(N)c2c2c1COC(C)(C)C2 | 0.00411 (inactive) |
| C=CCNC(=O)C(C#N)c1nc2ccccc2nc1N1CCCCCC1 (stereo not drawn) | -0.000734 (inactive) |
| CC(C)C(C(=O)Nc1ncn[nH]1)N1C(=O)c2ccccc2C1=O (stereo not drawn) | 0.0054 (inactive) |

| Compound | slope |
| --- | --- |
| CCCCOc1cccc(-c2nnc(N)s2)c1 | 0.00766 (inactive) |
| COc1ccc(OC(=O)c2cc3ccccc3o2)cc1 | 0.0058 (inactive) |
| CCNc1nc(NC(C)C)nc(N(C#N)C(C)C(=O)N(C)C)n1 (stereo not drawn) | 0.00585 (inactive) |
| CCOC(=O)CSc1nc(-c2ccncc2)ccc1C#N | 0.00882 (inactive) |
| CCOc1cccc(-c2nnc3sc(C4CCCCC4)nn23)c1 | 0.00527 (inactive) |
| CCCCn1c(O)c(C=NCCCN(C)C)c(=O)[nH]c1=O | 0.0074 (inactive) |
| COc1cccc(C2C(C#N)=C(N)Oc3cc(C)[nH]c(=O)c32)c1OC (stereo not drawn) | 0.00584 (inactive) |
| Cc1cc(=O)oc(C)c1C(=O)Nc1cccc2nonc12 | 0.00487 (inactive) |
| COc1cc(OC)cc(C(=O)N2CCC(N3CCN(c4ccccc4)CC3)CC2)c1 | 0.00556 (inactive) |
| Cc1ccc2[nH]c3c(c2c1)CN(C(=O)CN1CCN(c2ccccn2)CC1)CC3 | 0.00579 (inactive) |
| COC(=O)c1sccc1NC(=O)c1c(C)cc(=O)oc1C | 0.00537 (inactive) |
| CCN(CC)c1ccc2cc(-c3nnc(-c4ccncc4)o3)c(=O)oc2c1 | 0.00165 (inactive) |
| CC(C)(C)NC(=O)CSc1nsc(SCC(=O)NC(C)(C)C)c1C#N | 0.00541 (inactive) |
| COC(=O)CN(c1nc(C)c(Br)c(OC)n1)S(=O)(=O)c1ccc(C)cc1 | 0.0055 (inactive) |
| COc1cc(C2C3C(=O)N(c4ccccc4)C(=O)C3ON2c2ccccc2)ccc1O (stereo not drawn) | 0.00862 (inactive) |
| Cc1ccc(C2C(C(=O)c3cc4ccccc4o3)=C(O)C(=O)N2CCCN(C)C)cc1 (stereo not drawn) | 0.00603 (inactive) |
| CC(C)C1Cc2c(C#N)c(N)n(C)c(=S)c2CO1 (stereo not drawn) | 0.00431 (inactive) |
| CCC12CN3CC(CC)(CN(C1)C3c1c(O)ccc3ccccc13)C2=O (stereo not drawn) | 0.00425 (inactive) |
| CCOc1ccc(CCNC(=O)C(O)c2ccccc2)cc1 (stereo not drawn) | 0.0068 (inactive) |

Test system: not listed separately
Assay: inhibitors of larval lipid processing in zebrafish, primary screen, whole organism, PED6 fluorescence, gall bladder and intestine (AID 686;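 active = a full or partial loss of lipid-probe fluorescence in the fish gall bladder, intestine or both, judged by eye; inactive = no fluorescence loss, or compound toxic to the fish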;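 note: larvae 5 to 7 days old with five fish per well; signal comes from phospholipase A2 cleavage of quenched PED6 carried via bile; overnight exposure to compound and PED6 before scoring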)
Details: Zebrafish larvae PED6 lipid processing, fluorescence scoring; screened at 20 µM (by protocol)
Method in brief: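 Doses: 20 µM single dose. Test system: live zebrafish larvae aged 5-7 days, whole organism. Quantity: five larvae per well. Measured by: By-eye fluorescence microscopy. Reagent: ingested quenched lipid PED6 at 100 nM. Read-out: visual per-well fluorescence inhibition score. Times: overnight exposure of larvae to compound plus PED6.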

| Compound | outcome |
| --- | --- |
| CCOC(=O)Cn1c(SC)nc2sc3c(c2c1=O)CC(C)(C)OC3 | inactive |
| Cc1cc(C)nc(CC(N)=O)n1 | inactive |
| Cc1nnc2n(-c3ccccc3)c(=O)c3c4c(sc3n12)CC(C)CC4 (stereo not drawn) | inactive |
| COc1cc(C(=O)OCCN2CCCCC2)ccc1O | inactive |
| N#Cc1c(NC(=O)CCC(=O)O)sc2c1CCCC2 | inactive |
| CCCCc1ccc(NC(=O)CSC2=C(C#N)C(c3ccco3)C3=C(CCCC3=O)N2)cc1 (stereo not drawn) | inactive |
| COC(=O)c1ccc(CSc2ncnc3c2sc2nc(N4CCOCC4)c4c(c23)CCCC4)o1 | inactive |
| Cc1ccnc(N2CCN(c3cc(C)c(C#N)c4nc5ccccc5n34)CC2)c1 | inactive |
| Cc1nc(Nc2ncc3c(n2)CC(C)(C)CC3=O)nc2ccccc12 | inactive |
| COCc1[nH]nc2c1C(c1ccccc1OC)C(C#N)=C(N)O2 (stereo not drawn) | inactive |
| CC(=O)N1CCN(c2nc(CC(C)C)c3c(c2C#N)CCC3)CC1 | inactive |
| CCOCCN(C(=O)COC)c1cccc(OC)c1 | inactive |
| N/C(=N\c1nc2ccccc2o1)NC(=O)c1ccccc1NC(=O)c1ccccc1 | inactive |
| Cc1ccc(C(C)C)c(OCCNc2nc3c(c(=O)n(C)c(=O)n3C)n2C)c1 | inactive |
| Cc1nc(SCC(N)=O)[nH]c(=O)c1Cc1ccc(OC(C)C)cc1 | inactive |
| CCOc1ccc(Cc2nc(N)nc(N)n2)cc1 | inactive |
| Cc1nc(NCc2ccccc2)c(C(N)=O)c2c1COC(C)(C)C2 | inactive |
| Cc1nc2n[nH]c(N)c2c2c1COC(C)(C)C2 | inactive |
| C=CCNC(=O)C(C#N)c1nc2ccccc2nc1N1CCCCCC1 (stereo not drawn) | inactive |
| CC(C)C(C(=O)Nc1ncn[nH]1)N1C(=O)c2ccccc2C1=O (stereo not drawn) | inactive |

| Compound | outcome |
| --- | --- |
| CCCCOc1cccc(-c2nnc(N)s2)c1 | inactive |
| COc1ccc(OC(=O)c2cc3ccccc3o2)cc1 | inactive |
| CCNc1nc(NC(C)C)nc(N(C#N)C(C)C(=O)N(C)C)n1 (stereo not drawn) | inactive |
| CCOC(=O)CSc1nc(-c2ccncc2)ccc1C#N | inactive |
| CCOc1cccc(-c2nnc3sc(C4CCCCC4)nn23)c1 | inactive; toxic |
| CCCCn1c(O)c(C=NCCCN(C)C)c(=O)[nH]c1=O | inactive |
| COc1cccc(C2C(C#N)=C(N)Oc3cc(C)[nH]c(=O)c32)c1OC (stereo not drawn) | inactive |
| Cc1cc(=O)oc(C)c1C(=O)Nc1cccc2nonc12 | inactive |
| COc1cc(OC)cc(C(=O)N2CCC(N3CCN(c4ccccc4)CC3)CC2)c1 | inactive |
| Cc1ccc2[nH]c3c(c2c1)CN(C(=O)CN1CCN(c2ccccn2)CC1)CC3 | inactive |
| COC(=O)c1sccc1NC(=O)c1c(C)cc(=O)oc1C | inactive |
| CCN(CC)c1ccc2cc(-c3nnc(-c4ccncc4)o3)c(=O)oc2c1 | inactive |
| CC(C)(C)NC(=O)CSc1nsc(SCC(=O)NC(C)(C)C)c1C#N | inactive |
| COC(=O)CN(c1nc(C)c(Br)c(OC)n1)S(=O)(=O)c1ccc(C)cc1 | inactive |
| COc1cc(C2C3C(=O)N(c4ccccc4)C(=O)C3ON2c2ccccc2)ccc1O (stereo not drawn) | inactive |
| Cc1ccc(C2C(C(=O)c3cc4ccccc4o3)=C(O)C(=O)N2CCCN(C)C)cc1 (stereo not drawn) | inactive |
| CC(C)C1Cc2c(C#N)c(N)n(C)c(=S)c2CO1 (stereo not drawn) | inactive |
| CCC12CN3CC(CC)(CN(C1)C3c1c(O)ccc3ccccc13)C2=O (stereo not drawn) | inactive |
| CCOc1ccc(CCNC(=O)C(O)c2ccccc2)cc1 (stereo not drawn) | inactive |
